NPY2 pot ag: potentiators or agonists of human neuropeptide Y receptor Y2. cells expressing NPY-Y2, potentiator/agonist read-out. hit rate 0.45% among 220,000. P49146. activation, % at 3.6 µM; in the data active = activation above about 27%;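 note: cells stimulated with NPY near EC25 plus isoproterenol at EC100; 0% = vehicle plus submaximal agonist and 100% = vehicle plus saturating agonist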
NPY Y1 blocker: NPY-Y1 (human) receptor antagonism | P25929 | inhibition, % at 3.6 µM | AID 1040 | HEK293-CNG Y1 cells, membrane potential fluorescence; NPY at EC95, then isoproterenol | hit rate 1% among 200,000;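 active = inhibition above the campaign mean inhibition of all tested compounds plus 3 SD, cut at about 20% in these data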;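 note: 0% = DMSO wells given NPY plus isoproterenol and 100% = isoproterenol alone without NPY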
Target sequence (P25929 whole entry, looked up): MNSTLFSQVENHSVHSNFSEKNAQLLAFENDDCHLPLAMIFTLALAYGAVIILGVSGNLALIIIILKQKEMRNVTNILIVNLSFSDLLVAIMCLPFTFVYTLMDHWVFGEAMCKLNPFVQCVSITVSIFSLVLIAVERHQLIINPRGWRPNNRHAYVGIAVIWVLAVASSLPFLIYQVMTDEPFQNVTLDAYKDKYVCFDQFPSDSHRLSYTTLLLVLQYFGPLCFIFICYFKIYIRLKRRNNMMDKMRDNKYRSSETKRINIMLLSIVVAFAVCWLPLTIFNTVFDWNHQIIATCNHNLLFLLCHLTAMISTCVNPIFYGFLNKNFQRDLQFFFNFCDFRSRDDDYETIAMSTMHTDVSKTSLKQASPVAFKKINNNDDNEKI
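Material: HEK293 cells with Y1 receptor plus CNG channel; times: compound incubation 1 h at room temperature, readout 45 min post-stimulation; signal: fluorescence, membrane potential probe; read-out basis: fluorescence ratio normalized to % inhibition between controls; benchmarks: full-block control isoproterenol-only wells, zero-block control NPY plus isoproterenol wells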
NPY1 pot ag: human NPY-Y1 potentiation or agonism, primary screen; P25929; NPY-Y1 expressing cells, potentiator/agonist activation; activation, % at 3.6 µM; hit rate 0.37% among 220,000; in the data active = activation above about 33%, passing the limit was not always enough;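 note: cells stimulated with NPY at EC10 then isoproterenol at EC100; 0% = low agonist plus stimulus and 100% = saturating agonist plus stimulus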
NPY-Y2 antag: NPY-Y2 (human) receptor antagonism. P49146. NPY-Y2 expressing cells, antagonist mode. inhibition, % at 2.7 µM. hit rate 0.99% among 140,000. AID 793;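 note: 0% = vehicle with agonist challenge and 100% = reference antagonist with challenge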
NPY-Y1 ant conf: confirmation of human neuropeptide Y receptor Y1 antagonists; shares compounds with NPY Y1 blocker; HEK293-CNG NPY-Y1, membrane potential fluorescence, cAMP; NPY challenge against isoproterenol-raised cAMP; inhibition, % at 3.6 µM; hit rate 21% among 1,200; in the data active = inhibition above about 20%;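 note: 0% = vehicle with agonist plus stimulus and 100% = stimulus alone without agonist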
NPY-Y2 antag ct: counter-screen for NPY-Y1 antagonists: human NPY-Y2 antagonism. shares compounds with NPY Y1 blocker. HEK293 NPY-Y2 CNG membrane potential fluorescence; cells given NPY, then isoproterenol. inhibition, % at 3.6 µM. hit rate 28% among 1,200;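 note: 0% = DMSO with agonist challenge and 100% = reference antagonist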
The depositor's hits bear a star; / = no result given. Sampled rows, rich in hits. Any-hit rate of the full collection: about 1.8%. Cut-off read from the data, not from the text of the source, unless noted: active = inhibition above about 17%; inactive = the rest.

SMILES | NPY2 pot ag | NPY Y1 blocker | NPY1 pot ag | NPY-Y2 antag | NPY-Y1 ant conf | NPY-Y2 antag ct
Clc1ccc(OCCN2CCN(c3ncnc4sccc34)CC2)cc1 | -3 | 26* | -46 | 8 | 20 | 20*
CCCC(c1nnnn1C1CCCCC1)N1CCN(C2CCCC2)CC1 (stereo not given) | -7 | 17 | -38 | 13 | / | /
CCCCC(=O)Nc1ccccc1N1CCOCC1 | 11 | 3 | -12 | / | / | /
CSc1nc(-c2ccco2)nn1S(=O)(=O)c1ccc(C)cc1 | 3 | 8 | -20 | 1 | / | /
Cc1ccccc1COC(=O)c1nn(-c2ccccc2)nc1N | -26 | 19 | -32 | / | / | /
CN(C)CC(=O)c1ccc(-c2ccccc2)cc1 | -4 | 20* | -22 | 3 | 2 | 7
O=C(Nc1ccc(C(F)(F)F)cc1Cl)c1ccc(Cn2cc(Br)cn2)o1 | -23 | 22* | -52 | 8 | 7 | 8
Cc1ccc(NS(=O)(=O)c2cc([N+](=O)[O-])ccc2NNC(=S)Nc2cc(C)ccc2C)c(C)c1 | 11 | -6 | 16 | -6 | / | /
Cc1ccc(C(=O)c2cc([N+](=O)[O-])ccc2N2CCCCC2)cc1 | -2 | 22* | -62 | 16 | 12 | 26*
Cc1ccc(NC(=S)NCCN(C2CCCCC2)C2CCCC2)cc1 | -18 | 13 | -26 | / | / | /
Cc1cccc(NC(=S)N(CCN(C)C)Cc2cc3cccc(C)c3[nH]c2=O)c1 | -12 | 8 | -53 | 8 | / | /
CC(=O)NS(=O)(=O)c1ccc(NC(=O)CC(C)c2ccccc2)cc1 (stereo not given) | -2 | 1 | -14 | / | / | /
COc1ccc(C(=O)n2c(-c3ccco3)nc3ccccc32)cc1 | -17 | 23* | -30 | 7 | 8 | 14
CCc1n[nH]c(=S)n1/N=C/c1ccc(N(C)c2ccccc2)cc1 | -32 | 35* | -16 | / | 18 | 11
CC(=O)C1=C(C)NC(=O)CC1c1ccc(F)cc1 (stereo not given) | -7 | 5 | -13 | / | / | /
COc1ccc2c(c1[N+](=O)[O-])CCC/C2=N/OC(=O)c1cccc2ccccc12 | 4 | 0 | 2 | 2 | / | /
OC1CCCN(Cc2ccc3ccc4cccc5ccc2c3c45)C1 (stereo not given) | -18 | 25* | -35 | 11 | 10 | 17*
O=C(NC1CCCC1)C(c1ccco1)N(Cc1ccccc1)C(=O)c1csnn1 (stereo not given) | -1 | 30* | 0 | 14 | 4 | 5
CC1CC1c1ccc(/C=C(\C#N)C(=O)Nc2ccccc2Cl)o1 (stereo not given) | -3 | 23* | -2 | 5 | 11 | 8
CCC(C)C1C(C#N)=C(N)Oc2n[nH]c(C)c21 (stereo not given) | 11 | -3 | 9 | 0 | / | /
Cc1cc(NC(=O)CSc2nc3ccccc3c(=O)n2C2CCCC2)no1 | -8 | 33* | -24 | 12 | 2 | 13
CCN(CC)CCN(Cc1cc2ccc(C)c(C)c2[nH]c1=O)C(=S)NCc1ccco1 | -31 | 27* | -20 | / | 15 | 16
Cc1nc(C)c(C(=O)Nc2ccccc2)s1 | -6 | -3 | -25 | 6 | / | /
O=C(COC(=O)C1CCN(S(=O)(=O)c2ccc3c(c2)OCCO3)CC1)Nc1cc(C(F)(F)F)ccc1Cl | 1 | 5 | -6 | 2 | / | /
CCOC(=O)c1cccc(NC(=O)c2ccc(N(C)C)cc2)c1 | 3 | 2 | -10 | 1 | / | /
SMILES | NPY2 pot ag | NPY Y1 blocker | NPY1 pot ag | NPY-Y2 antag | NPY-Y1 ant conf | NPY-Y2 antag ct
CC(NC(=O)COC(=O)CCNC(=O)c1ccco1)C12CC3CC(CC(C3)C1)C2 (stereo not given) | -25 | 20* | -31 | 4 | 22* | 27*
Cc1ccc2c(c1)-c1c(ssc1=S)C(C)(C)N2C(=O)CSc1nncn1C | 18 | -2 | 10 | 2 | / | /
COc1ccc(CC2(CO)CCN(C(C)Cc3ccc(Cl)cc3)CC2)cc1 (stereo not given) | -89 | 26* | -35 | / | 16 | 21*
COc1cccc(Cn2c(-c3nonc3N)nc3ccccc32)c1 | -16 | 26* | -43 | 12 | 11 | 14
COc1ccc(-n2cnnc2SCC(=O)N2CCN(c3ccccc3)CC2)cc1 | 8 | -2 | -10 | -2 | / | /
COP(=O)(OC)C(Nc1ccc([N+](=O)[O-])cc1)c1ccccc1 (stereo not given) | -7 | / | 18 | / | / | /
O=C(CSc1nnc(Cc2cccs2)n1CCc1ccccc1)N1CCCc2ccccc21 | -19 | 22* | -18 | 13 | 7 | 6
COc1ccc(NC(=O)CCSc2ccc(C)cc2)cc1S(=O)(=O)Nc1ccccc1Cl | -23 | 25* | 4 | 1 | -2 | 0
Cc1cc(C)n(CC(=O)c2cccc(N)c2)n1 | 17 | 1 | 13 | / | / | /
CC(=O)NC1(c2ccccc2)CCN(c2cc(C)nc(-c3ccccc3)n2)CC1 | -23 | 46* | -11 | / | 34* | 46*
COC(=O)c1cc2c(ccn2-c2ccc(F)cc2)n1Cc1cccc(OC)c1 | 17 | 1 | 7 | 6 | / | /
O=C(CCCOc1ccc(Cl)cc1Cl)N1CCN(c2ccccn2)CC1 | -14 | 24* | -28 | 11 | 8 | 11
O=C1c2cccc3c(N4CCCCC4)ccc(c23)C(=O)N1c1ccccc1O | -13 | 1 | -14 | / | / | /
O=C(Nc1cccc(C(F)(F)F)c1)/C(=C/c1ccco1)NC(=O)c1cccs1 | -5 | 90* | 9 | 1 | -1 | -2
CC1Cc2ccccc2N1C(=S)NC(=O)c1ccc(Cl)cc1Cl (stereo not given) | 1 | 25* | -18 | 7 | 1 | 3
Cc1nn(S(=O)(=O)c2ccccc2)c(C)c1Sc1ccc([N+](=O)[O-])cc1 | 7 | 24* | -4 | 7 | 6 | 4
OCCC1CN(CC(c2ccccc2)c2ccccc2)CCN1C1CCCC1 (stereo not given) | -19 | 23* | 1 | / | 12 | 10
CCOC(CCn1c(SCC(=O)Nc2cc(C)on2)nc2ccccc2c1=O)OCC | -7 | 2 | -10 | / | / | /
COc1ccc(OC)c(C(c2nnnn2CCC(C)C)N2CCN(C(=O)c3ccco3)CC2)c1 (stereo not given) | -3 | 5 | 15 | 0 | / | /
O=C(O)CCSc1nc2ccccc2s1 | -30 | 27* | -36 | 10 | 8 | 6
Cc1cc(C)c(NC(=S)N(CCCN2CCOCC2)Cc2cccnc2)c(C)c1 | -6 | 1 | -13 | / | / | /
CC(NCc1ccc(-c2ccccc2)cc1)C(O)c1ccccc1 (stereo not given) | -28 | 20* | -78 | 10 | 18 | 29*
O=C(CN1C(=O)/C(=C\c2ccc(F)cc2)Oc2ccccc21)NCc1ccco1 | -2 | 5 | -17 | 2 | / | /
CN(CCOC(=O)c1ccccc1)Cc1ccccc1 | -5 | 8 | 13 | 3 | / | /
Cc1cc([N+](=O)[O-])c2c(c1C)C1C=CCC1C(c1ccccn1)N2 (stereo not given) | -3 | 1 | 16 | / | / | /
